Data as given in ChEMBL document CHEMBL2321875 (J Med Chem, 2013).
Active and inactive are the calls of the source. The calls are words filed in the database; no cut-off is given here.

target: T1, Protein-serine O-palmitoleoyltransferase porcupine (Mus musculus) (UniProt Q9JJJ7); assay: Inhibition of porcupine in E11.5 mouse embryo kidney assessed as inhibition of Wnt-mediated branching morphogenesis at 10 to 50 nM measured every 24 hrs by fluorescent stereoscopic analysis relative to control; settings: not given
T1 sequence (whole entry): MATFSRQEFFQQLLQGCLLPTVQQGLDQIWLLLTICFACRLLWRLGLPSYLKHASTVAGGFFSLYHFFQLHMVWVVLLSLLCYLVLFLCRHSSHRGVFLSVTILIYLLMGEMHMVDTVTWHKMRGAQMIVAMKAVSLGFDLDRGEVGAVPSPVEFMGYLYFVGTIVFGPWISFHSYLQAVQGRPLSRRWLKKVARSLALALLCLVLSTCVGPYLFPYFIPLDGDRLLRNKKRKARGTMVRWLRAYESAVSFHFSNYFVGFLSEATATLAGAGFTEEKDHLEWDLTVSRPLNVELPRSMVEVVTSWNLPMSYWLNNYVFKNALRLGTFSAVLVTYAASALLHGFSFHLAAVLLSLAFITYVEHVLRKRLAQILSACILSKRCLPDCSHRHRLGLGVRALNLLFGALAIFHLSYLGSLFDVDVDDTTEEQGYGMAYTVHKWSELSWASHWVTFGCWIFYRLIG
Method in brief: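 Kidneys from E11.5 Hoxb7Cre;RosaTomato mouse embryos were cultured at the air/media interface in media containing 1 nM to 1 μM compound, with DMSO controls. Media was replaced and fluorescent stereoscope images were taken every 24 h. The read-out was the fold increase in ureteric bud tip number from 0 to 48 h, compared by Student t test.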

| inhibition | SMILES |
| --- | --- |
| Active | O=C(CSc1nc2c(c(=O)n1-c1ccccc1)SCC2)Nc1ccc(-c2ccccc2)cn1 |

system: Danio rerio; assay: In vivo inhibition of porcupine in zebrafish embryos assessed as inhibition of Wnt/beta-casein-mediated posterior axis formation at 1 to 5 uM applied in aquarium water by mCherry-based reporter gene assay; type: functional, organism-based; settings: in the assay text read “beta-catenin” for “beta-casein”
Method in brief: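 Zebrafish embryos carrying an mCherry-based Wnt/β-catenin signaling reporter were exposed to increasing concentrations of compound in the aquarium water. Whole-animal fluorescence intensity was quantified, and posterior axis formation was scored.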

| SMILES | inhibition |
| --- | --- |
| O=C(CSc1nc2c(c(=O)n1-c1ccccc1)SCC2)Nc1ccc(-c2cccs2)cn1 | Active |
| O=C(CSc1nc2c(c(=O)n1-c1ccccc1)SCC2)Nc1ccc(-c2ccccc2)cn1 | Active |
| O=C(CSc1nc2c(c(=O)n1-c1ccccc1)SCC2)Nc1ccc(-c2ccoc2)cn1 | inactive |
| O=C(CSc1nc2c(c(=O)n1-c1ccccc1)SCC2)Nc1ccc(-c2cncnc2)cn1 | inactive |

system: Danio rerio; assay: In vivo inhibition of porcupine in juveline stage of zebrafish assessed as inhibition of Wnt-mediated tail fin regeneration at 5 uM; type: functional, organism-based; settings: not given

| SMILES | inhibition |
| --- | --- |
| O=C(CSc1nc2c(c(=O)n1-c1ccccc1)SCC2)Nc1ccc(-c2ccccc2)cn1 | Active |

system: not listed separately; assay: Half life in ICR/CD-1 mouse liver S9 fraction at 2 uM by LC-MS/MS analysis; type: ADME, subcellular; settings: not given

| half-life at 2 µM [min] | SMILES |
| --- | --- |
| 26 | O=C(CSc1nc2c(c(=O)n1-c1ccccc1)SCC2)Nc1ccc(-c2ccccc2)cn1 |

system: not listed separately; assay: Half life in rat plasma at 2 uM; type: ADME, cell-free; settings: not given

| half-life at 2 µM [min] | SMILES |
| --- | --- |
| 190 | O=C(CSc1nc2c(c(=O)n1-c1ccccc1)SCC2)Nc1ccc(-c2ccccc2)cn1 |

system: not listed separately; assay: Half life in mouse plasma at 2 uM; type: ADME, cell-free; settings: not given

| half-life at 2 µM [min] | SMILES |
| --- | --- |
| 2 | O=C(CSc1nc2c(c(=O)n1-c1ccccc1)SCC2)Nc1ccc(-c2ccccc2)cn1 |

target: T2, Protein-serine O-palmitoleoyltransferase porcupine (Homo sapiens) (UniProt Q9H237); assay: Inhibition of porcupine-mediated phosphorylation of dishevelled 2 in HEK293 cells at 2.5 uM; type: cell-based; settings: not given
T2 sequence (whole entry): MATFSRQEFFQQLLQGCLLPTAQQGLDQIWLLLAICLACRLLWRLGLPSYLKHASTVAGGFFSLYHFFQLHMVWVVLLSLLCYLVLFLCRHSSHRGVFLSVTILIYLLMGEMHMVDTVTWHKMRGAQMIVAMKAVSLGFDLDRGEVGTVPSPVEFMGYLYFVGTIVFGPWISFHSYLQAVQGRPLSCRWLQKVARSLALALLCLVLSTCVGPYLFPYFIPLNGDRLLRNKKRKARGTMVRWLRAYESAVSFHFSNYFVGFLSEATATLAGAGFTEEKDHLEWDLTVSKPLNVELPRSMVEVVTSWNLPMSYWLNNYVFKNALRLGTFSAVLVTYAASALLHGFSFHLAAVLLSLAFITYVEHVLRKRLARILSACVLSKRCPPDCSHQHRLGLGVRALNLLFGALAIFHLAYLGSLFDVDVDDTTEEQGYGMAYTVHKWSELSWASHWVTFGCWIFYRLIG

| inhibition | SMILES |
| --- | --- |
| Active | O=C(CSc1nc2c(c(=O)n1-c1ccccc1)SCC2)Nc1ccc(-c2ccccc2)cn1 |

target: T3, Protein-serine O-palmitoleoyltransferase porcupine (Mus musculus, UniProt Q9JJJ7); assay: Inhibition of porcupine-mediated Wnt signalling in mouse L cells after 24 hrs by SuperTopflash reporter assay; type: cell-based; settings: not given
T3 sequence (Q9JJJ7 whole entry): T1 sequence (whole entry)

| EC50 [nM] | SMILES |
| --- | --- |
| 40 | Cc1ccc2nc(NC(=O)CSc3nc4c(c(=O)n3-c3ccc(F)cc3)SCC4)sc2c1 |
| 100 | Cc1ccc2nc(NC(=O)CNC(=O)c3nn(-c4ccc(F)cc4)c(=O)c4ccccc34)sc2c1 |
| > 5000 | O=C(CSc1nc2c(c(=O)n1-c1ccccc1)SCC2)Nc1cccc(-c2ccccc2)c1 |
| 0.3 | O=C(CSc1nc2c(c(=O)n1-c1ccccc1)SCC2)Nc1ccc(-c2ccccc2)nc1 |
| 120 | COc1ccc(-n2c(SCC(=O)Nc3nc4ccc(OC)cc4s3)nc3c(c2=O)SCC3)cc1 |
| 100 | O=C(CSc1nc2c(c(=O)n1-c1ccc(F)cc1)SCC2)Nc1nc2ccc(C(F)(F)F)cc2s1 |
| 60 | COc1ccc(-n2nc(C(=O)NCC(=O)Nc3nc4ccc(OC)cc4s3)c3ccccc3c2=O)cc1 |
| 3.5 | O=C(CSc1nc2c(c(=O)n1-c1ccccc1)SCC2)Nc1ncc(-c2ccco2)cn1 |
| 0.3 | O=C(CSc1nc2c(c(=O)n1-c1ccccc1)SCC2)Nc1ccc(-c2cccs2)cn1 |
| 90 | O=C(CNC(=O)c1nn(-c2ccc(F)cc2)c(=O)c2ccccc12)Nc1nc2ccc(C(F)(F)F)cc2s1 |
| 100 | COc1ccc(-n2c(SCC(=O)Nc3nc4ccc(C(F)(F)F)cc4s3)nc3c(c2=O)SCC3)cc1 |
| 0.5 | O=C(CSc1nc2c(c(=O)n1-c1ccccc1)SCC2)Nc1ccc(-c2ccccc2)cn1 |
| > 25000 | O=C(CNC(=O)c1nn(-c2ccc(F)cc2)c(=O)c2ccccc12)Nc1nc2ccccc2s1 |
| 30 | O=C(CSc1nc2c(c(=O)n1-c1ccccc1)SCC2)Nc1ccc(N2CCCCC2)cc1 |
| 10000 | COc1ccccc1-n1nc(C(=O)NCC(=O)Nc2nc3ccccc3s2)c2ccccc2c1=O |
| 2600 | O=C(CNC(=O)c1nn(-c2ccccc2)c(=O)c2ccccc12)Nc1nc2ccccc2s1 |
| 1 | O=C(CSc1nc2c(c(=O)n1-c1ccccc1)SCC2)Nc1ccc(-c2cccnc2)cn1 |
| 30 | COc1ccccc1-n1c(SCC(=O)Nc2nc3ccc(C(F)(F)F)cc3s2)nc2c(c1=O)SCC2 |
| 30 | Cc1ccc2nc(NC(=O)CSc3nc4c(c(=O)n3-c3ccccc3)SCC4)sc2c1 |
| 15 | O=C(CSc1nc2c(c(=O)n1-c1ccccc1)SCC2)Nc1ncc(-c2ccccc2)cn1 |
| 210 | COc1ccc2nc(NC(=O)CNC(=O)c3nn(-c4ccccc4)c(=O)c4ccccc34)sc2c1 |

| EC50 [nM] | SMILES |
| --- | --- |
| 90 | COc1ccc2nc(NC(=O)CNC(=O)c3nn(-c4ccc(F)cc4)c(=O)c4ccccc34)sc2c1 |
| 350 | O=C(CSc1nc2c(c(=O)n1-c1ccccc1)SCC2)Nc1nc(-c2ccccc2)cs1 |
| 470 | O=C(CNC(=O)c1nn(-c2ccccc2)c(=O)c2ccccc12)Nc1nc2ccc(F)cc2s1 |
| 35 | COc1ccc(-n2c(SCC(=O)Nc3nc4ccc(Cl)cc4s3)nc3c(c2=O)SCC3)cc1 |
| 30 | O=C(CNC(=O)c1nn(-c2ccccc2)c(=O)c2ccccc12)Nc1nc2ccc(Cl)cc2s1 |
| 35 | Cc1ccc2nc(NC(=O)CNC(=O)c3nn(-c4ccccc4)c(=O)c4ccccc34)sc2c1 |
| > 25000 | O=C(CNC(=O)c1nn(-c2ccccc2)c(=O)c2ccccc12)Nc1nccs1 |
| 4000 | CCn1c(SCC(=O)Nc2nc3ccccc3s2)nc2c(c1=O)SC(C)C2 (stereo not drawn) |
| 0.75 | O=C(CSc1nc2c(c(=O)n1-c1ccccc1)SCC2)Nc1ccc(-c2ccccc2)cc1 |
| 1.5 | O=C(CSc1nc2c(c(=O)n1-c1ccccc1)SCC2)Nc1ccc(-c2ccoc2)cn1 |
| 580 | COc1ccc2nc(NC(=O)CSc3nc4c(c(=O)n3-c3ccccc3)SCC4)ccc2c1 |
| 55 | O=C(CSc1nc2c(c(=O)n1-c1ccccc1)SCC2)Nc1ncc(-c2ccccc2)s1 |
| 25000 | COc1ccc(-n2nc(C(=O)NCC(=O)Nc3nc4ccccc4s3)c3ccccc3c2=O)cc1 |
| 50 | COc1ccccc1-n1c(SCC(=O)Nc2nc3ccc(Cl)cc3s2)nc2c(c1=O)SCC2 |
| 240 | O=C(CNC(=O)c1nn(-c2ccccc2)c(=O)c2ccccc12)Nc1nc2ccc([N+](=O)[O-])cc2s1 |
| 25 | COc1ccccc1-n1c(SCC(=O)Nc2nc3ccc(C)cc3s2)nc2c(c1=O)SCC2 |
| 25 | O=C(CNC(=O)c1nn(-c2ccc(F)cc2)c(=O)c2ccccc12)Nc1nc2ccc(Cl)cc2s1 |
| 3.5 | O=C(CSc1nc2c(c(=O)n1-c1ccccc1)SCC2)Nc1ccc(-c2ccco2)cn1 |
| 250 | COc1ccc2nc(NC(=O)CSc3nc4c(c(=O)n3-c3ccc(F)cc3)SCC4)sc2c1 |
| 5.5 | O=C(CSc1nc2c(c(=O)n1-c1ccccc1)SCC2)Nc1ccc(-c2cncnc2)cn1 |
| 25 | COc1ccc(-n2nc(C(=O)NCC(=O)Nc3nc4ccc(C)cc4s3)c3ccccc3c2=O)cc1 |

| EC50 [nM] | SMILES |
| --- | --- |
| 50 | COc1ccc2nc(NC(=O)CSc3nc4c(c(=O)n3-c3ccccc3OC)SCC4)sc2c1 |
| 40 | COc1ccc2nc(NC(=O)CSc3nc4c(c(=O)n3-c3ccccc3)SCC4)sc2c1 |
| > 1000 | CN(C)c1ccc(NC(=O)CSc2nc3c(c(=O)n2-c2ccccc2)SCC3)cc1 |
| 175 | O=C(CSc1nc2c(c(=O)n1-c1ccc(F)cc1)SCC2)Nc1nc2ccc(Cl)cc2s1 |
| 4 | O=C(CSc1nc2c(c(=O)n1-c1ccccc1)SCC2)Nc1ccc(-c2ccccn2)cc1 |
| 90 | COc1ccc2nc(NC(=O)CNC(=O)c3nn(-c4ccccc4OC)c(=O)c4ccccc34)sc2c1 |
| 300 | CCOC(=O)c1ccc(NC(=O)CSc2nc3c(c(=O)n2-c2ccccc2)SCC3)cc1 |
| 3 | O=C(CSc1nc2c(c(=O)n1-c1ccccc1)SCC2)Nc1ccc(-c2ccncc2)cc1 |
| 40 | O=C(CSc1nc2c(c(=O)n1-c1ccccc1)SCC2)Nc1nc2ccc(C(F)(F)F)cc2s1 |
| 15 | Cc1ccc2nc(NC(=O)CSc3nc4c(c(=O)n3C)SC(C)C4)sc2c1 (stereo not drawn) |
| > 5000 | O=C(CSc1nc2c(c(=O)n1-c1ccccc1)SCC2)Nc1ccccc1-c1ccccc1 |
| 2 | O=C(CSc1nc2c(c(=O)n1-c1ccccc1)SCC2)Nc1ccc(-c2ccsc2)cn1 |
| 40 | O=C(CSc1nc2c(c(=O)n1-c1ccccc1)SCC2)Nc1nc2ccc(Cl)cc2s1 |
| 0.45 | O=C(CSc1nc2c(c(=O)n1-c1ccccc1)SCC2)Nc1ccc(-c2cccnc2)cc1 |
| > 25000 | COc1ccc2nc(NC(=O)CNC(=O)c3ccc(=O)n(-c4ccccc4)c3)sc2c1 |
| 110 | O=C(CNC(=O)c1nn(-c2ccccc2)c(=O)c2ccccc12)Nc1nc2ccc(C(F)(F)F)cc2s1 |
| > 1000 | CC(=O)c1ccc(NC(=O)CSc2nc3c(c(=O)n2-c2ccccc2)SCC3)cc1 |
| 1000 | CCOc1ccc(NC(=O)CSc2nc3c(c(=O)n2-c2ccccc2)SCC3)cc1 |
| > 25000 | CCOC(=O)c1ccc2nc(NC(=O)CNC(=O)c3nn(-c4ccccc4)c(=O)c4ccccc34)sc2c1 |
| 1.5 | O=C(CSc1nc2c(c(=O)n1-c1ccccc1)SCC2)Nc1ncc(-c2ccoc2)cn1 |
| 15 | COc1ccc(-n2nc(C(=O)NCC(=O)Nc3nc4ccc(Cl)cc4s3)c3ccccc3c2=O)cc1 |
